Laboratory results published in ChEMBL document CHEMBL4368872, “Synthesis and anticonvulsant activity of phenoxyacetyl derivatives of amines, including aminoalkanols and amino acids” (Medchemcomm, 2018).
The source made the active and inactive calls.

What was measured:
Mus musculus [1] = assay: Anticonvulsant activity in ip dosed CF-1 mouse model of subcutaneous pentylenetetrazole-induced seizure assessed as reduction in convulsions; format: functional
Procedure, shortened: (§1)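 Mice given test compound i.p.; pentylenetetrazole 85 mg kg⁻¹ in 0.9% NaCl injected subcutaneously into posterior midline of neck. Seizures observed for at least 30 min. Protected = no fore and/or hind limb clonus, jaw chomping or vibrissae twitching (3 to 5 s). Screening doses 30, 100, 300 mg kg⁻¹; read at 0.25, 0.5, 1.0, 4.0 h; scored as protected/tested.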

Mus musculus [2] = assay: Anticonvulsant activity in ip dosed CF-1 mouse model of subcutaneous pentylenetetrazole-induced seizure assessed as time required for reduction in convulsions; format: functional; procedure, shortened: as §1
Mus musculus [3] = assay: Anticonvulsant activity in CF-1 mouse model of maximal electroshock-induced seizure assessed as suppression of tonic hind limb extension at 30 mg/kg, ip measured at 4 hrs post dose; format: functional, organism-based
Procedure, shortened: (§2)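 Mice dosed i.p. and given maximal electroshock at 50 mA. Read-out is protection, reported as number protected / number tested at 0.25, 0.5, 1 and 4 h after dosing.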

Mus musculus [4] = assay: Anticonvulsant activity in CF-1 mouse model of subcutaneous pentylenetetrazole-induced seizure assessed as reduction in convulsions at 30 mg/kg, ip measured at 4 hrs post dose; format: functional, organism-based
Procedure, shortened: (§3)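 Mice dosed i.p., then given pentylenetetrazole 85 mg/kg in 0.9% NaCl s.c. into the posterior midline of the neck. Seizures watched for at least 30 min. Scored as protected / tested at 0.5 and 4 h.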

Mus musculus [5] = assay: Anticonvulsant activity in CF-1 mouse model of maximal electroshock-induced seizure assessed as suppression of tonic hind limb extension at 30 mg/kg, ip measured at 0.5 hrs post dose; format: functional, organism-based; procedure, shortened: as §2
[6] = Neurotoxicity in CF-1 mouse at 100 mg/kg, ip measured after 4 hrs by rotarod test; format: toxicity, organism-based; conditions: in vivo
Procedure, shortened: (§4)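 Mice dosed i.p. were placed on a 1 in. knurled rod turning at 6 rpm. Toxicity was scored as failure to keep balance for at least 1 min, i.e. falling off three or more times. Results are reported as animals showing toxicity / animals tested at each time point.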

Rattus norvegicus [7] = assay: Anticonvulsant activity in Sprague-Dawley rat model of maximal electroshock-induced seizure assessed as suppression of tonic hind limb extension at 30 mg/kg, po measured at 0.25 hrs post dose; format: functional, organism-based
Procedure, shortened: (§5)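 Rats given 30 mg/kg p.o. and tested by maximal electroshock at 150 mA. Scored as number protected / number tested (4 per group) at 0.25, 0.5, 1, 2 and 4 h after dosing.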

[8] = Neurotoxicity in Sprague-Dawley rat at 30 mg/kg, po measured after 2 hrs by rotarod test; format: toxicity, organism-based; conditions: in vivo
Procedure, shortened: (§6)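 Rat neurotoxicity after i.p. or p.o. dosing was scored as animals impaired / animals tested at each time point. For p.o. dosing, TD50 was obtained by probit analysis.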

[9] = Neurotoxicity in Sprague-Dawley rat at 30 mg/kg, po measured after 0.25 hrs by rotarod test; format: toxicity, organism-based; conditions: in vivo; procedure, shortened: as §6
Mus musculus [10] = assay: Anticonvulsant activity in CF-1 mouse model of maximal electroshock-induced seizure assessed as suppression of tonic hind limb extension at 300 mg/kg, ip measured at 0.5 hrs post dose; format: functional, organism-based; procedure, shortened: as §2
Mus musculus [11] = assay: Anticonvulsant activity in CF-1 mouse model of maximal electroshock-induced seizure assessed as suppression of tonic hind limb extension at 100 mg/kg, ip measured at 1 hr post dose; format: functional, organism-based; procedure, shortened: as §2
[12] = Neurotoxicity in CF-1 mouse at 100 mg/kg, ip measured after 0.5 hrs by rotarod test; format: toxicity, organism-based; conditions: in vivo; procedure, shortened: as §4
[13] = Neurotoxicity in CF-1 mouse at 300 mg/kg, ip measured after 0.5 hrs by rotarod test; format: toxicity, organism-based; conditions: in vivo; procedure, shortened: as §4
[14] = Neurotoxicity in Sprague-Dawley rat at 30 mg/kg, po measured after 4 hrs by rotarod test; format: toxicity, organism-based; conditions: in vivo; procedure, shortened: as §6
[15] = Neurotoxicity in Sprague-Dawley rat at 30 mg/kg, po measured after 0.5 hrs by rotarod test; format: toxicity, organism-based; conditions: in vivo; procedure, shortened: as §6
[16] = Neurotoxicity in CF-1 mouse at 30 mg/kg, ip measured after 4 hrs by rotarod test; format: toxicity, organism-based; conditions: in vivo; procedure, shortened: as §4
Mus musculus [17] = assay: Anticonvulsant activity in CF-1 mouse model of maximal electroshock-induced seizure assessed as suppression of tonic hind limb extension at 100 mg/kg, ip measured at 4 hrs post dose; format: functional, organism-based; procedure, shortened: as §2
Rattus norvegicus [18] = assay: Anticonvulsant activity in Sprague-Dawley rat model of maximal electroshock-induced seizure assessed as suppression of tonic hind limb extension at 30 mg/kg, po measured at 1 hr post dose; format: functional, organism-based; procedure, shortened: as §5
Mus musculus [19] = assay: Anticonvulsant activity in CF-1 mouse model of subcutaneous pentylenetetrazole-induced seizure assessed as reduction in convulsions at 300 mg/kg, ip measured at 4 hrs post dose; format: functional, organism-based; procedure, shortened: as §3
Rattus norvegicus [20] = assay: Anticonvulsant activity in Sprague-Dawley rat model of maximal electroshock-induced seizure assessed as suppression of tonic hind limb extension at 30 mg/kg, po measured at 2 hrs post dose; format: functional, organism-based; procedure, shortened: as §5
[21] = Neurotoxicity in CF-1 mouse at 300 mg/kg, ip measured after 4 hrs by rotarod test; format: toxicity, organism-based; conditions: in vivo; procedure, shortened: as §4
Mus musculus [22] = assay: Anticonvulsant activity in CF-1 mouse model of subcutaneous pentylenetetrazole-induced seizure assessed as reduction in convulsions at 300 mg/kg, ip measured at 0.5 hrs post dose; format: functional, organism-based; procedure, shortened: as §3
[23] = Neurotoxicity in CF-1 mouse at 30 mg/kg, ip measured after 0.5 hrs by rotarod test; format: toxicity, organism-based; conditions: in vivo; procedure, shortened: as §4
Mus musculus [24] = assay: Anticonvulsant activity in CF-1 mouse model of maximal electroshock-induced seizure assessed as suppression of tonic hind limb extension at 100 mg/kg, ip measured at 0.5 hrs post dose; format: functional, organism-based; procedure, shortened: as §2
Rattus norvegicus [25] = assay: Anticonvulsant activity in Sprague-Dawley rat model of maximal electroshock-induced seizure assessed as suppression of tonic hind limb extension at 30 mg/kg, po measured at 0.5 hrs post dose; format: functional, organism-based; procedure, shortened: as §5
[26] = Neurotoxicity in CF-1 mouse at 100 mg/kg, ip measured after 1 hr by rotarod test; format: toxicity, organism-based; conditions: in vivo; procedure, shortened: as §4
Mus musculus [27] = assay: Anticonvulsant activity in CF-1 mouse model of subcutaneous pentylenetetrazole-induced seizure assessed as reduction in convulsions at 100 mg/kg, ip measured at 0.5 hrs post dose; format: functional, organism-based; procedure, shortened: as §3
[28] = Neurotoxicity in Sprague-Dawley rat at 30 mg/kg, po measured after 1 hr by rotarod test; format: toxicity, organism-based; conditions: in vivo; procedure, shortened: as §6
Mus musculus [29] = assay: Anticonvulsant activity in CF-1 mouse model of subcutaneous pentylenetetrazole-induced seizure assessed as reduction in convulsions at 100 mg/kg, ip measured at 4 hrs post dose; format: functional, organism-based; procedure, shortened: as §3
Mus musculus [30] = assay: Anticonvulsant activity in CF-1 mouse model of subcutaneous pentylenetetrazole-induced seizure assessed as reduction in convulsions at 30 mg/kg, ip measured at 0.5 hrs post dose; format: functional, organism-based; procedure, shortened: as §3
Mus musculus [31] = assay: Anticonvulsant activity in CF-1 mouse model of maximal electroshock-induced seizure assessed as suppression of tonic hind limb extension at 300 mg/kg, ip measured at 4 hrs post dose; format: functional, organism-based; procedure, shortened: as §2
[32] = Neurotoxicity in CF-1 mouse at 100 mg/kg, ip measured after 2 hrs by rotarod test; format: toxicity, organism-based; conditions: in vivo; procedure, shortened: as §4
[33] = Neurotoxicity in CF-1 mouse at 300 mg/kg, ip measured after 2 hrs by rotarod test; format: toxicity, organism-based; conditions: in vivo; procedure, shortened: as §4
Mus musculus [34] = assay: Anticonvulsant activity in CF-1 mouse assessed as protection against 44 mA current-induced seizure at 300 mg/kg, ip after 2 hrs by 6 Hz psychomotor test; format: functional, organism-based
Procedure, shortened: (§7)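 Mice dosed i.p. (30, 100, 300 mg/kg; one line at 120 mg/kg read at 15 min). Corneal stimulation at 6 Hz, 44 mA for 3 s from a constant-current device induces a psychomotor seizure with stunned posture, forelimb automatisms, clonus, vibrissae twitching and Straub tail. Scored as number of animals protected / number tested (4 per group) at 0.5 and 2 h.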

Mus musculus [35] = assay: Anticonvulsant activity in CF-1 mouse assessed as protection against 44 mA current-induced seizure at 100 mg/kg, ip after 2 hrs by 6 Hz psychomotor test; format: functional, organism-based; procedure, shortened: as §7
Mus musculus [36] = assay: Anticonvulsant activity in CF-1 mouse model of maximal electroshock-induced seizure assessed as suppression of tonic hind limb extension at 100 mg/kg, ip measured at 2 hrs post dose; format: functional, organism-based
[37] = Neurotoxicity in CF-1 mouse at 30 mg/kg, ip measured after 2 hrs by rotarod test; format: toxicity, organism-based; conditions: in vivo; procedure, shortened: as §4
Mus musculus [38] = assay: Anticonvulsant activity in CF-1 mouse assessed as protection against 44 mA current-induced seizure at 30 mg/kg, ip after 0.5 hrs by 6 Hz psychomotor test; format: functional, organism-based; procedure, shortened: as §7
Mus musculus [39] = assay: Anticonvulsant activity in CF-1 mouse assessed as protection against 44 mA current-induced seizure at 30 mg/kg, ip after 2 hrs by 6 Hz psychomotor test; format: functional, organism-based; procedure, shortened: as §7
Mus musculus [40] = assay: Anticonvulsant activity in CF-1 mouse model of maximal electroshock-induced seizure assessed as suppression of tonic hind limb extension at 30 mg/kg, ip measured at 2 hrs post dose; format: functional, organism-based
Mus musculus [41] = assay: Anticonvulsant activity in CF-1 mouse assessed as protection against 44 mA current-induced seizure at 40 to 80 mg/kg, ip after 0.5 hrs by 6 Hz psychomotor test; format: functional
[42] = Neurotoxicity in Sprague-Dawley rat at 100 mg/kg, ip measured after 2 hrs by rotarod test; format: toxicity, organism-based; conditions: Sprague-Dawley, in vivo; procedure, shortened: as §6
Mus musculus [43] = assay: Anticonvulsant activity in CF-1 mouse assessed as protection against 44 mA current-induced seizure at 100 mg/kg, ip after 0.5 hrs by 6 Hz psychomotor test; format: functional, organism-based; procedure, shortened: as §7
Mus musculus [44] = assay: Anticonvulsant activity in CF-1 mouse assessed as protection against 44 mA current-induced seizure at 300 mg/kg, ip after 0.5 hrs by 6 Hz psychomotor test; format: functional, organism-based; procedure, shortened: as §7

CC(=O)[C@H]1CC[C@H]2[C@@H]3CC[C@H]4C[C@H](O)CC[C@]4(C)[C@H]3CC[C@]12C [BREXANOLONE]
0.17 h: Time (Mus musculus [2])
13.7 mg/kg: ED50 (Mus musculus [1])

Cc1cccc(C)c1OCC(=O)NCC(C)O (configuration not stated)
Non-Toxic: Activity [6] | Activity [8] | Activity [9] | Activity [12] | Activity [14] | Activity [15] | Activity [16] | Activity [21] | Activity [23] | Activity [26] | Activity [28]
active: Activity (Mus musculus [10])
Toxic: Activity [13]
inactive: Activity (Mus musculus [3]) | Activity (Mus musculus [4]) | Activity (Mus musculus [5]) | Activity (Rattus norvegicus [7]) | Activity (Mus musculus [11]) | Activity (Mus musculus [17]) | Activity (Rattus norvegicus [18]) | Activity (Mus musculus [19]) | Activity (Rattus norvegicus [20]) | Activity (Mus musculus [22]) | Activity (Mus musculus [24]) | Activity (Rattus norvegicus [25]) | Activity (Mus musculus [27]) | Activity (Mus musculus [29]) | Activity (Mus musculus [30]) | Activity (Mus musculus [31])

Cc1cccc(OCC(=O)N[C@H]2CC[C@H](O)CC2)c1C
active: Activity (Mus musculus [10]) | Activity (Mus musculus [34])
Non-Toxic: Activity [32] | Activity [33] | Activity [12] | Activity [23] | Activity [37]
inactive: Activity (Mus musculus [5]) | Activity (Mus musculus [35]) | Activity (Mus musculus [36]) | Activity (Mus musculus [24]) | Activity (Mus musculus [38]) | Activity (Mus musculus [39]) | Activity (Mus musculus [40])

NC(=O)N1c2ccccc2C=Cc2ccccc21 [CARBAMAZEPINE]
75%: %max (Mus musculus [41])
364 mg/kg: TD50 at 2 h [42]

Cc1cccc(C)c1OCC(=O)N[C@H]1CC[C@H](OC(=O)COc2c(C)cccc2C)CC1
Non-Toxic: Activity [32] | Activity [33] | Activity [12] | Activity [13] | Activity [23] | Activity [37]
inactive: Activity (Mus musculus [43]) | Activity (Mus musculus [5]) | Activity (Mus musculus [44]) | Activity (Mus musculus [10]) | Activity (Mus musculus [35]) | Activity (Mus musculus [36]) | Activity (Mus musculus [38]) | Activity (Mus musculus [39]) | Activity (Mus musculus [40])
